Measured values from PMC6424611 (Journal of molecular biology, 2019).
Where no end group is shown, it is not given here. The star is where a group is joined. Biotin = O=C1N[C@H]2[C@H](CS[C@H]2CCCCC(=O)*)N1; TTDS = NCCCOCCOCCOCCCNC(=O)CCC(=O)*

What was measured:
[1] = target: T1, SNTB1 PDZ (Homo sapiens, UniProt Q13884); test: holdup assay; format: binding; conditions: ~4 μM PDZ
T1 sequence (Q13884 112-195 limits assumed): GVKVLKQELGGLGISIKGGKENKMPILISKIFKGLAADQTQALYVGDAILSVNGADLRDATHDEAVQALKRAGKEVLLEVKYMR
In short: (§1)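 Automated holdup against N-terminally biotinylated (TTDS linker) RSK1 725–735 peptides, unphosphorylated and phosphorylated, in triplicate. PDZome v2 clones were codon-optimized and expressed in E. coli, with soluble lysate adjusted to ~4 μM. BI is the PDZ fraction depleted from the fluid phase.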

[2] = tested on: SCRIB-3 PDZ; test: holdup assay, updated analysis; format: binding, human; conditions: weak partner; automated computational protocol
In short: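 The same triplicate holdup datasets (biotinylated RSK1 725–735, unphosphorylated and phosphorylated, vs ~4 μM PDZome lysates) were re-analysed with an updated automated computational protocol. This gave alternative BI values, reported as supplemental values alongside the conventional analysis.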

[3] = tested on: PPP1R9A PDZ; test: holdup assay; format: binding, human; conditions: ~4 μM PDZ
In short: as §1

[4] = target: HTRA1 PDZ (Homo sapiens, UniProt Q92743); test: holdup assay; format: binding; conditions: ~4 μM PDZ
Chain of HTRA1 PDZ (Q92743 365-467 limits assumed): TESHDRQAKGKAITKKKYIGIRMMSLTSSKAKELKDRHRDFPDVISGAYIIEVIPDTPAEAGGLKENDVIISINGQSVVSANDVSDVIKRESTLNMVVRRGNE
In short: as §1

[5] = tested on: DLG4-2 PDZ; test: holdup assay; format: binding, human; conditions: ~4 μM PDZ
[6] = target: T2, SNTA1 PDZ (Homo sapiens, UniProt Q13424); test: holdup assay; format: binding; conditions: fraction of PDZ depleted; ~4 μM PDZ; biotinylated RSK1_725–735; triplicates
T2 sequence (Q13424 87-170 limits assumed): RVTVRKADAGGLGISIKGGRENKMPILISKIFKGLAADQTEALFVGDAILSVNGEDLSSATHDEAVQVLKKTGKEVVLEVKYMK
In short: as §1

[7] = target: T3, MAST1 PDZ (Homo sapiens, UniProt Q9Y2H9); test: holdup assay; format: binding; conditions: ~4 μM PDZ
T3 sequence (Q9Y2H9 967-1055 limits assumed): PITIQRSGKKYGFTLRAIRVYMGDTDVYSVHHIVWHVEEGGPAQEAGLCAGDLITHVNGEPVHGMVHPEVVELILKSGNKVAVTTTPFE
In short: as §1

[8] = target: MAGI2-2 PDZ (Homo sapiens, UniProt Q86UL8); test: holdup assay; format: binding; conditions: ~4 μM PDZ
Chain of MAGI2-2 PDZ (Q86UL8 426-510 limits assumed): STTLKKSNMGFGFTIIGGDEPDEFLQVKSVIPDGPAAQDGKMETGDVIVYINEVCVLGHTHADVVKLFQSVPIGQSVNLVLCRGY
In short: as §1

[9] = tested on: GRID2IP-1 PDZ; test: holdup assay; format: binding, human; conditions: ~4 μM PDZ
In short: as §1

[10] = tested on: LIMK2 PDZ; test: holdup assay; format: binding, human; conditions: ~4 μM PDZ
In short: as §1

[11] = tested on: DFNB31-3 PDZ; test: holdup assay; format: binding, human; conditions: ~4 μM PDZ
In short: as §1

[12] = tested on: human PDZ domains (PDZome); test: holdup assay, PDZome-binding profile; conditions: PDZome profile
In short: (§2)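 Automated holdup in triplicate measured biotinylated (N-terminal TTDS linker) RSK1 725–735 peptides, unphosphorylated or phosphorylated, against E. coli-expressed PDZome v2 domains. Soluble lysate was adjusted to ~4 μM, giving 255 domains for the unphosphorylated and 252 for the phosphorylated peptide. Binding intensity (BI) is the fraction of PDZ depleted from the fluid phase. BI 0.2 was the high-confidence threshold.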

[13] = target: GOPC PDZ (Homo sapiens, UniProt Q9HD26); test: holdup assay; format: binding; conditions: fraction of PDZ depleted; ~4 μM PDZ; biotinylated RSK1_725–735; triplicates
[14] = target: MAGI1-2 PDZ (Homo sapiens, UniProt Q96QZ7); test: holdup assay; format: binding; conditions: ~4 μM PDZ
Chain of MAGI1-2 PDZ (Q96QZ7 472-554 limits assumed): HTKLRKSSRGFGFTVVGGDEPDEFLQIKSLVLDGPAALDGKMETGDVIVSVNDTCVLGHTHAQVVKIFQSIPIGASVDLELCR
In short: as §1

[15] = tested on: PTPN3 PDZ; test: holdup assay; format: binding, human; conditions: ~4 μM PDZ
In short: as §1

[16] = target: T4, SYNJ2BP PDZ (Homo sapiens, UniProt P57105); test: holdup assay; format: binding; conditions: ~4 μM PDZ
T4 sequence (P57105 13-100 limits assumed): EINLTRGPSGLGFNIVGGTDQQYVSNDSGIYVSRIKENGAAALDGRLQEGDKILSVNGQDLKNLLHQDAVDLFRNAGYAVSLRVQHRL
In short: as §1

[17] = target: GRID2IP-2 PDZ (Homo sapiens, UniProt A4D2P6); test: holdup assay; format: binding; conditions: fraction of PDZ depleted; ~4 μM PDZ; biotinylated RSK1_725–735; triplicates
Chain of GRID2IP-2 PDZ (A4D2P6 279-356 limits assumed): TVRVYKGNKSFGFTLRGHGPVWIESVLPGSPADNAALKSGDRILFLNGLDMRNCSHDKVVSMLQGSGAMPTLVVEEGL
In short: as §2

[18] = target: T5, MAST2 PDZ (Homo sapiens, UniProt Q6P0Q8); test: holdup assay; format: binding; conditions: fraction of PDZ depleted; ~4 μM PDZ; biotinylated RSK1_725–735; triplicates
T5 sequence (Q6P0Q8 1104-1192 limits assumed): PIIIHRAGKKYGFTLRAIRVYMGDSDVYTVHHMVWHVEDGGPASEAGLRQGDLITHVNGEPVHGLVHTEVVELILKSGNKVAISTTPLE
In short: as §1

[19] = tested on: MAGI3-2 PDZ; test: holdup assay; format: binding, human; conditions: fraction of PDZ depleted; ~4 μM PDZ; biotinylated RSK1_725–735; triplicates
In short: as §2

[20] = tested on: SHANK3 PDZ; test: holdup assay; format: binding, human; conditions: ~4 μM PDZ
In short: as §1

[21] = tested on: LNX1 −3 PDZ; test: holdup assay; format: binding, human; conditions: ~4 μM PDZ
In short: as §1

[22] = tested on: GORASP1 PDZ; test: holdup assay; format: binding, human; conditions: ~4 μM PDZ
In short: as §1

[23] = target: T6, NHERF3-1 PDZ (Homo sapiens, UniProt Q5T2W1); test: holdup assay; format: binding; conditions: ~4 μM PDZ
T6 sequence (Q5T2W1 9-90 limits assumed): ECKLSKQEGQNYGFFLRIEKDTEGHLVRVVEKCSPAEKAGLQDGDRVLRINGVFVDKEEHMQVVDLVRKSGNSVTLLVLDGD
In short: as §1

[24] = target: T7, PDZRN4-1 PDZ (Homo sapiens, UniProt Q6ZMN7); test: holdup assay; format: binding; conditions: fraction of PDZ depleted; ~4 μM PDZ; biotinylated RSK1_725–735; triplicates
T7 sequence (Q6ZMN7 224-314 limits assumed): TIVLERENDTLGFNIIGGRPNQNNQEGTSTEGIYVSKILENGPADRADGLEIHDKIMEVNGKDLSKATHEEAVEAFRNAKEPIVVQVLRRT
In short: as §2

[25] = target: T8, PDZRN3-1 PDZ (Homo sapiens, UniProt Q9UPQ7); test: holdup assay; format: binding; conditions: ~4 μM PDZ
T8 sequence (Q9UPQ7 249-339 limits assumed): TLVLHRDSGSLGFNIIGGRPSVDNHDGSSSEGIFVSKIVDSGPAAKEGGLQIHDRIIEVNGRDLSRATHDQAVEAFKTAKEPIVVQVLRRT
In short: as §1

[26] = fraction of PDZ depleted, biotinylated RSK1_725–735, triplicates
[27] = read-out: KD, estimated, from BI, estimated 17 μM peptide

binding intensity (BI) [1, 26]: 0.22 ± 0.04
Kd [1, 27]: 57.2 µM
binding intensity (BI) [3, 26]: 0.00 ± 0.02
Kd [3, 27]: > 100 µM
binding intensity (BI) [4, 26]: 0.44 ± 0.03
Kd [4, 27]: 19.4 µM
binding intensity (BI) [5, 26]: 0.11 ± 0.03
Kd [5, 27]: > 100 µM
binding intensity (BI) [6]: 0.31 ± 0.04
binding intensity (BI) [7, 26]: 0.57 ± 0.01
Kd [7, 27]: 11.1 µM
binding intensity (BI) [8, 26]: 0.42 ± 0.01
Kd [8, 27]: 21.2 µM
binding intensity (BI) [9, 26]: 0.06 ± 0.02
Kd [9, 27]: > 100 µM
binding intensity (BI) [10, 26]: 0.01 ± 0.06
Kd [10, 27]: > 100 µM
binding intensity (BI) [11, 26]: 0.23 ± 0.04
Kd [11, 27]: 53.8 µM
average BI [12]: 0.42
maximal BI [12]: 0.77
binding intensity (BI) [13]: 0.63 ± 0.05
binding intensity (BI) [14, 26]: 0.43 ± 0.02
Kd [14, 27]: 20.3 µM
binding intensity (BI) [15, 26]: 0.05 ± 0.02
Kd [15, 27]: > 100 µM
binding intensity (BI) [16, 26]: 0.26 ± 0.07
Kd [16, 27]: 45.4 µM
binding intensity (BI) [17]: 0.67 ± 0.02
binding intensity (BI) [18]: 0.74 ± 0.03
binding intensity (BI) [19]: 0.28 ± 0.03
binding intensity (BI) [20, 26]: 0.27 ± 0.03
Kd [20, 27]: 43 µM
binding intensity (BI) [21, 26]: 0.04 ± 0.02
Kd [21, 27]: > 100 µM
binding intensity (BI) [22, 26]: 0.01 ± 0.02
Kd [22, 27]: > 100 µM
binding intensity (BI) [23, 26]: 0.41 ± 0.01
Kd [23, 27]: 22.1 µM
binding intensity (BI) [24]: 0.51 ± 0.02
binding intensity (BI) [25, 26]: 0.26 ± 0.01
Kd [25, 27]: 45.4 µM
Substance: unphosphorylated RSK1 peptide: C-terminal RSK1 PBM peptide; RSK1_725–735 (holdup, SPR), RSK1_729–735 (direct FP), RSK1_683–735 (competitive FP) ({Biotin-TTDS}-RRVRKLPSTTL)
interaction partner by updated analysis [2]: new interaction partners
